KCNQ1 inh: inhibitors of human KCNQ1 potassium channel | P51787 | CHO-K1 KCNQ1, FluxOR thallium flux fluorescence; stronger effect = higher value | B-score at 10 µM | 310,000 tested, 1.3% active;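 active = compounds whose thallium flux B-score, printed positive for inhibition, exceeds three library SD while starting fluorescence stays within three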;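 note: channel opened by potassium depolarization with thallium stimulus after 20 min compound exposure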
KCNK3 block: human KCNK3 channel inhibition, primary screen; 340,000 tested, 0.84% active; B-score at 10 µM; AID 602410; CHO-KCNK3 thallium flux, FluxOR fluorescence; stronger effect = lower value;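 active = B-score under library mean minus 4 SD, starting fluorescence ratio at most library mean plus 5 SD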;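 note: more negative B-score means stronger inhibition of thallium flux through KCNK3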
Target sequence (O14649 whole entry, looked up): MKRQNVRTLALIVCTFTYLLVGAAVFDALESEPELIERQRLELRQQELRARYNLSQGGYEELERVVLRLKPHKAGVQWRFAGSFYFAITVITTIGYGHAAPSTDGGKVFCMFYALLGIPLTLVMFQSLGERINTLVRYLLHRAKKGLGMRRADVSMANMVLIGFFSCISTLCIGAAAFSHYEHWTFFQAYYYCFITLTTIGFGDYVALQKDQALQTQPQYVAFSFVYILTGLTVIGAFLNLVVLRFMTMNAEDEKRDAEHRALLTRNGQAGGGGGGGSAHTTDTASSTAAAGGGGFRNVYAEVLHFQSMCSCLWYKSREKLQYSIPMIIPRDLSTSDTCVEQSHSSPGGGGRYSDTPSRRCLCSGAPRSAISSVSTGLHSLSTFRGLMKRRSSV
KCNQ1 act: potentiates or activates the human KCNQ1 potassium channel; AID 2648; CHO-K1 KCNQ1, thallium flux FluxOR fluorescence; stronger effect = higher value; B-score at 10 µM; 310,000 tested, 0.35% active; P51787;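 active = fluorescence ratio B-score, a plate-corrected score, at least three library SD, with initial intensity B-score within 5 SD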
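Test system: CHO-K1 cells stably expressing KCNQ1 / Medium: assay buffer / Also added: depolarizing K+/Tl+ stimulus, K2SO4 and Tl2SO4 each 12.5 mM in 5x stock / Incubation: 90 min dye loading and 20 min compound exposure, both at room temperature / Signal: thallium influx via FluxOR fluorescence, kinetic imaging / Evaluation: B score of baseline-normalized fluorescence ratio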
KCNK9 inh: blocks the human KCNK9 two-pore domain potassium channel; Q9NPC2; HEK293 KCNK9, FluxOR thallium flux fluorescence; stronger effect = lower value; B-score at 10 µM; 310,000 tested, 1.2% active; AID 488922;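 active = ratio B-score over 3 SD below the library mean, with starting fluorescence within 5 SD of its mean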;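 note: negative B-score means less thallium flux so channel inhibition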
KCC2 mod: modulators of human KCC2 chloride dependent transport | KCC2 cells, thallium flux FluoZin-2 fluorescence | Q9H2X9 | 190,000 tested, 2.2% active | B-score of Tl+ flux slope (higher = more flux/activation; lower = inhibition) at 10 µM | AID 1456;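 active = thallium flux slope and its plate-corrected score both differing from the plate sample mean at a set confidence after two filtering rounds, in either direction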;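 note: slope of fluorescence scaled to starting intensity during 10 to 20 s after thallium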
hERG protect: compounds protecting human hERG from proarrhythmic drug block | AID 1511 | 310,000 tested, 0.51% active | Q12809 | CHO-hERG, FluxOR thallium flux, dofetilide IC70 present | activation (rescue from dofetilide block), less the hit threshold, % at 10 µM;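 active = activation above the mean of controls blocked by dofetilide plus 5 SD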;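 note: thallium influx through hERG after potassium depolarization seen as dye fluorescence rise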
KCNQ1 inh valid: human KCNQ1 channel inhibition, validation assay; 1,600 tested, 93% active; shares compounds with KCNQ1 inh; inhibition, % at 10 µM; KCNQ1 cell line, FluxOR thallium flux fluorescence;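 active = primary screen active, with duplicate mean exceeding buffer control mean plus 3 SD of buffer wells, cut at about 28% in these data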;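 note: 0% = buffer control ratio and 100% = XE991 inhibitor control ratio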
CHO KCNQ1 ctr: KCNQ1 inhibitor counter-screen hit in parental CHO cells; shares compounds with KCNQ1 inh; parental CHO-K1, FluxOR thallium flux fluorescence ratio; stronger effect = lower value; zero means no signal rise above baseline; fluorescence ratio (Tl flux) at 10 µM; 1,600 tested, 21% active;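 active = mean of duplicate thallium-flux fluorescence ratios in parental host cells more than 5 SD below the buffer control mean, cut at about 0.38 in these data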;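 note: ratio is peak minus minimum fluorescence divided by baseline fluorescence; actives read low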
KCNQ1 APC inh: blocks human KCNQ1 current in automated patch clamp; shares compounds with KCNQ1 inh; KCNQ1-CHO cells; calls only at 10 µM; 490 tested, 20% active; AID 624120;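 active = KCNQ1 current drop exceeding 3 SD of negative control wells, seen in both duplicate runs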;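 note: steady state current during a 2 s step from -80 to +40 mV; negative values mean current inhibition and positive values mean potentiation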
KCNQ2 spec: selectivity of KCNQ1 inhibitors: inhibition of rat KCNQ2 channel; AID 651746; shares compounds with KCNQ1 inh; KCNQ2 cells, FluxOR thallium flux fluorescence; inhibition, % at 10 µM; 1,600 tested, 71% active;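 active = mean percent inhibition of the KCNQ2 thallium signal more than 5 SD above the buffer-only control wells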;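 note: KCNQ2 expressed in CHO cells; 0% = buffer control wells and 100% = XE-991 inhibitor control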
KCNQ1 KCNE1 spec: selectivity of KCNQ1 inhibitors: inhibition of human KCNQ1/KCNE1 channel; shares compounds with KCNQ1 inh; KCNQ1/KCNE1 cells, FluxOR thallium flux fluorescence; inhibition, % at 10 µM; 1,600 tested, 77% active;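 active = mean percent inhibition of duplicate wells above the buffer-only control mean plus 3 SD of those controls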;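 note: 0% = buffer only wells and 100% = XE-991 inhibitor control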
The depositor's hits bear a star; i = inactive; . = no result given. Only some compounds are listed: those with a hit (about 4.1% of all), similar ones and a draw of the others.

SMILES | KCNQ1 inh | KCNK3 block | KCNQ1 act | KCNK9 inh | KCC2 mod | hERG protect | KCNQ1 inh valid | CHO KCNQ1 ctr | KCNQ2 spec | KCNQ1 KCNE1 spec | others
COc1cc(NC(=O)COc2ccc(-n3ccnc3)cc2)cc(OC)c1 | i | i | i | i | -0.342 | -10.5 | . | . | . | .
Cc1ccc(OCCOCCN2CCCCC2)c([N+](=O)[O-])c1 | i | i | i | i | 0.159 | -21.8 | . | . | . | .
Cc1cccc(C(=O)N2CCCC(N3CCN(c4ccc(F)cc4)CC3)C2)n1 (stereo not drawn) | i | i | i | i | . | -5.9 | . | . | . | .
CC(C)(C)c1ccc(NC(=O)COc2ccc(-n3ccnc3)cc2)cc1 | 7* | i | i | i | . | -16.7 | 130.0* | 0.47 | 74.3%* | 40.5%*
COc1cccc(C(=O)Nc2ccc(Cl)c(C(F)(F)F)c2)c1 | 9* | i | i | i | . | -14.7 | 136.0* | 0.373* | 130.0%* | 78.0%*
c1ccc2c(-c3nc(C4CCCCC4)no3)cc(-c3ccncc3)nc2c1 | 7* | i | i | i | 0.27 | -8.7 | 84.5* | 0.501 | 93.0%* | 79.0%*
CC1(C)SC2C(C(=O)O)N=C(Cc3ccccc3)N2C1C(=O)O (stereo not drawn) | . | i | . | . | . | . | . | . | . | .
CCCCSc1nnc(-c2ccc(C)cc2)c2ccccc12 | 11* | i | i | -7.08* | 0.728 | -22.1 | 153.5* | 0.428 | 103.0%* | 175.0%* | KCNQ1 APC inh=i
Clc1ccc(CN=C(Nc2ccccc2)NC2CCCCC2)cc1 | 8* | i | i | i | -0.749 | -7.5 | 47.5* | 0.465 | i | 38.0%*
O=C(O)c1ccn(CSc2cc(Cl)ccc2Cl)n1 | . | i | . | . | . | . | . | . | . | .
Cc1ccc(O)c(NC(=O)c2cc([N+](=O)[O-])ccc2Cl)c1 | i | i | i | i | -0.29 | -22.1 | . | . | . | .
O=C(NC1CC1)c1cc(=S)[nH]c2ccccc12 | . | i | . | . | . | . | . | . | . | .
Cc1nc2ccc(Br)cc2c(-c2ccccc2)c1C(=O)O | 6* | i | i | i | . | -17.1 | 0.0 | 0.486 | 96.3%* | i
CC(C)(CNC(=O)c1cccc(S(=O)(=O)NCc2ccccc2)c1)N1CCOCC1 | i | i | i | i | . | -5.8 | . | . | . | .
CN(C)c1ccc(N=C/C=C2\N(C)c3ccccc3C2(C)C)cc1 | 14* | i | i | i | -1.21 | -16.5 | 0.0 | 0.535 | i | i
O=C(NC(c1ccccc1)c1ccccc1)c1ccccc1 | . | i | . | . | . | . | . | . | . | .
O=C(Nc1nc2ccc(F)cc2s1)C1CCN(S(=O)(=O)c2cc([N+](=O)[O-])ccc2Cl)CC1 | 15* | i | i | i | 1.12 | -19.5 | 158.5* | 0.373* | 118.3%* | 197.5%*
